Test results: the RNAGym collection of RNA variant scans (doi:10.1126/science.aae0568)
Fewer inactive variants are shown than the library holds.

B1: tRNA (parent)
chain: GUUCCGUUGGCGUAAUGGUAACGCGUCUCCCUCCUAAGGAGAAGACUGCGGGUUCGAGUCCCGUACGGAACG

Variants of: B1
Assay: yeast fitness relative to wild type (ratio to wild type); higher = fitter; tRNA-Arg(CCU), competitive growth, 37 C, YPD
How it was run: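 Changes in genotype frequencies gave Darwinian fitness relative to wild type. Frequencies were read by 100-nucleotide paired-end sequencing of gene amplicons before and after pooled Saccharomyces cerevisiae strains, carrying tRNA-Arg(CCU) gene variants at the native locus, were competed in YPD at 37°C for 24 hours in six replicates. A genotype was kept only with ≥ 100 starting reads, and estimates < 0.5 were set to 0.5.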

**Q.** For G6C G12A G58C, which yeast fitness is on record?
**A.** 0.964

**Q.** Which yeast fitness does the source give for U7C G58C C66A here?
**A.** 0.584

**Q.** For C11U A43C G68A, which yeast fitness is on record?
**A.** 0.545

**Q.** For U16A A21U A42U, which yeast fitness is on record?
**A.** 0.591

**Q.** For U2A C5U G39C C60A, which yeast fitness is on record?
**A.** 0.541

**Q.** With U28C A43G as the variant, how does the yeast fitness read?
**A.** 0.976

**Q.** For A21U U47G G67A A69G, which yeast fitness is on record?
**A.** ≤ 0.5

**Q.** With G6C C27G U28C C62G as the variant, how does the yeast fitness read?
**A.** ≤ 0.5

**Q.** For C22U A37C G41C, which yeast fitness is on record?
**A.** ≤ 0.5

**Q.** Which yeast fitness does the source give for C4U G50A here?
**A.** 0.965

**Q.** With U26A C31A A42G C55G as the variant, how does the yeast fitness read?
**A.** ≤ 0.5

**Q.** Which yeast fitness does the source give for C11A G23C C49G here?
**A.** ≤ 0.5

**Q.** With G23C C29U A36C C49G A70U as the variant, how does the yeast fitness read?
**A.** 0.53

**Q.** Which yeast fitness does the source give for C22G G25A U53C here?
**A.** ≤ 0.5

**Q.** Which yeast fitness does the source give for U7G G12A G25A C33G G58A G67A here?
**A.** ≤ 0.5

**Q.** With U54C A70C as the variant, how does the yeast fitness read?
**A.** 0.925

**Q.** With U2C A14U C29U as the variant, how does the yeast fitness read?
**A.** 0.626

**Q.** With C5G A14C A37G C62G A69U as the variant, how does the yeast fitness read?
**A.** ≤ 0.5

**Q.** Which yeast fitness does the source give for U7C C31G C34U C55U G58A C61U G68C here?
**A.** ≤ 0.5

**Q.** With A45U G68U as the variant, how does the yeast fitness read?
**A.** 0.836

**Q.** For G17C G39A G52A, which yeast fitness is on record?
**A.** ≤ 0.5

**Q.** With C30A G38C C61A as the variant, how does the yeast fitness read?
**A.** 0.51

**Q.** With C5A A21C A43C G48A C66A as the variant, how does the yeast fitness read?
**A.** ≤ 0.5

**Q.** Which yeast fitness does the source give for A37C A43U G52A C62A C66A here?
**A.** ≤ 0.5

**Q.** With G10A U28A A42U as the variant, how does the yeast fitness read?
**A.** ≤ 0.5

**Q.** With C61U C66U as the variant, how does the yeast fitness read?
**A.** 0.929

**Q.** Which yeast fitness does the source give for C33G G52A U64C C66U G67A here?
**A.** ≤ 0.5

**Q.** Which yeast fitness does the source give for G12C A45C here?
**A.** 0.75

**Q.** With C22A C29U as the variant, how does the yeast fitness read?
**A.** 0.621

**Q.** With G52U C55A as the variant, how does the yeast fitness read?
**A.** 0.555

**Q.** For A45G C49U A69U, which yeast fitness is on record?
**A.** 1.04

**Q.** Which yeast fitness does the source give for G9A G50A C55U here?
**A.** 0.59

**Q.** With G10C C29U G56A C61U as the variant, how does the yeast fitness read?
**A.** ≤ 0.5

**Q.** For C27U A36C A69U, which yeast fitness is on record?
**A.** 0.646

**Q.** Which yeast fitness does the source give for C49U U53A G68A here?
**A.** ≤ 0.5

**Q.** With C30A A65U as the variant, how does the yeast fitness read?
**A.** 0.802

**Q.** For U13A C33G A40G C60A, which yeast fitness is on record?
**A.** ≤ 0.5

**Q.** For A20G G25A C49U, which yeast fitness is on record?
**A.** 0.781

**Q.** With A15C C31G C55A C66U as the variant, how does the yeast fitness read?
**A.** ≤ 0.5

**Q.** Which yeast fitness does the source give for C27G C34U G41C G51A here?
**A.** ≤ 0.5

**Q.** Which yeast fitness does the source give for G10A C27A U35C here?
**A.** ≤ 0.5

**Q.** With A21G C30A C55A as the variant, how does the yeast fitness read?
**A.** ≤ 0.5

**Q.** Which yeast fitness does the source give for C11A A20U G38A A45C here?
**A.** ≤ 0.5

**Q.** For A14U C34G, which yeast fitness is on record?
**A.** ≤ 0.5

**Q.** For A15C C31A G50A, which yeast fitness is on record?
**A.** ≤ 0.5

**Q.** With C34U G39C as the variant, how does the yeast fitness read?
**A.** 0.571

**Q.** Which yeast fitness does the source give for A45C G50A A57G here?
**A.** 0.665

**Q.** For C11G G48A A69U, which yeast fitness is on record?
**A.** ≤ 0.5

**Q.** With C5U U35A A36G as the variant, how does the yeast fitness read?
**A.** 0.673

**Q.** For C5U G18A C30A G58A G68U, which yeast fitness is on record?
**A.** 0.581

**Q.** Which yeast fitness does the source give for G6A G9C C11G C34U A57U here?
**A.** ≤ 0.5

**Q.** Which yeast fitness does the source give for A36G C62A here?
**A.** 0.672

**Q.** For U7A C22G C30U A37G, which yeast fitness is on record?
**A.** ≤ 0.5

**Q.** For U64A A65U A70U, which yeast fitness is on record?
**A.** 0.601

**Q.** For C22U G38A G68A, which yeast fitness is on record?
**A.** 0.584

**Q.** For C34U A70U, which yeast fitness is on record?
**A.** 0.662

**Q.** With U8G A14G A21G C27A U35A C62A A65C as the variant, how does the yeast fitness read?
**A.** ≤ 0.5

**Q.** For C27A C30G A42C C61G, which yeast fitness is on record?
**A.** 1.01

**Q.** With G12C U54A as the variant, how does the yeast fitness read?
**A.** 0.701

**Q.** For U13C G44A C49U, which yeast fitness is on record?
**A.** 0.799

**Q.** With G9A G10A C31G G52A C62A as the variant, how does the yeast fitness read?
**A.** ≤ 0.5

**Q.** Which yeast fitness does the source give for U13G C24U G44A G58C here?
**A.** 0.508

**Q.** Which yeast fitness does the source give for C30U G52C C66G here?
**A.** 0.707

**Q.** Which yeast fitness does the source give for C4U C27G A45C here?
**A.** 0.564

**Q.** Which yeast fitness does the source give for A20G A37G G44A A65U here?
**A.** ≤ 0.5

**Q.** Which yeast fitness does the source give for C5G U16A C33A A43C G50A A57U C60G here?
**A.** 0.523

**Q.** For G10C C49G, which yeast fitness is on record?
**A.** 0.619

**Q.** Which yeast fitness does the source give for U2G A45G here?
**A.** 0.869

**Q.** With G10C A37C C60G as the variant, how does the yeast fitness read?
**A.** ≤ 0.5

**Q.** With C24U A36U A43G as the variant, how does the yeast fitness read?
**A.** 0.509

**Q.** Which yeast fitness does the source give for U7C A15G C27U C29U here?
**A.** ≤ 0.5

**Q.** For C4U U8C A37U A45U C49U, which yeast fitness is on record?
**A.** ≤ 0.5

**Q.** With C4U C30U C31G as the variant, how does the yeast fitness read?
**A.** 0.583

**Q.** For A15U G17A U53C C66U A69U, which yeast fitness is on record?
**A.** ≤ 0.5

**Q.** With U8C G23U A42G C60A as the variant, how does the yeast fitness read?
**A.** ≤ 0.5

**Q.** Which yeast fitness does the source give for A15G G23C A37U A65U here?
**A.** ≤ 0.5

**Q.** With C11A A15G C22U C29A A43U A45G as the variant, how does the yeast fitness read?
**A.** ≤ 0.5

**Q.** For U7C G68C, which yeast fitness is on record?
**A.** 0.876

**Q.** Which yeast fitness does the source give for C22U C60U A70U here?
**A.** 0.678

**Q.** For U32G U35A G48A G63C A69G, which yeast fitness is on record?
**A.** 0.524

**Q.** With C29G A37U C46U as the variant, how does the yeast fitness read?
**A.** ≤ 0.5

**Q.** For C31G U47G U53G C61U G68A, which yeast fitness is on record?
**A.** ≤ 0.5

**Q.** Which yeast fitness does the source give for U32G C61U C66U here?
**A.** 0.577
